The values that follow come from PMC3512081 (Journal of immunology (Baltimore, Md. : 1950), 2011).

The structures appear in SMILES notation. Several values for one entry are separate records, joined by “and”; a condition that tells them apart may be missing. Equal entries are not always repeated. Where two headings read alike, the source gives them in different places.

Assay [1] deals with histidine uptake. Put plainly: 14C-histidine uptake. The format is cell-based. The following applies: data not shown.
Assay [2] concerns IDO-transduced (C7) EG7 cells. Put plainly: 3H-L-tryptophan uptake by IDO positive EG7 cells. It counts as cell-based, mouse. Particulars: for tryptophan uptake maintained: 0.05mM, EG7-C7 cells, absence of BCH; for fold lower affinity of the additional transporter versus the first transporter: IDO positive C7 cells, equation based on two independent systems; for effect on tryptophan uptake, inhibitor alone: IDO positive cells. In a few lines: (§1)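 EG7 mouse T lymphoma cells: wild-type, GFP-only lentivirus controls, or an IDO/GFP lentivirus-transduced clone. Cultured 48 h, washed, then held 20-30 min in PBS or sodium-free choline buffer (pH 7.4). 3H-L-tryptophan was added at 50 pmol/ml and incubated a fixed time at 37°C. Uptake was stopped by spinning cells through oil. Competitors: BCH, D- or L-Met titrations, glutamine. Duplicate samples. Ki fitted assuming one or two transport systems.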

For assay [3], the system named is EG7 WT and GFP-transduced cells. Put plainly: 3H-L-tryptophan uptake by IDO negative EG7 cells. The format is cell-based, mouse. Summed up: as §1
The test system of assay [4] is activated human T cells. Put plainly: Tryptophan uptake by activated human T cells. Particulars: preliminary data, not shown. The format is cell-based.
Assay [5] has as its system IDO-lentivirus transduced or IFN-γ treated Hela cells. Put plainly: 3H-L-tryptophan uptake by IDO positive Hela cells. The format is cell-based, human. The following applies: for effect of excess unlabelled amino acid on 3H-tryptophan uptake: high concentration (5mM glycine, histidine, glutamine); for Ki: read-out: Ki for 3H-tryptophan uptake. In a few lines: (§2)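 HeLa cells were used untreated, GFP-transduced, human-IDO lentivirus-transduced, or given 1000 U/ml IFNγ for 48 h, and assayed at 90-100% confluence. Preincubated 20-30 min in PBS or choline buffer (pH 7.4). 3H-L-tryptophan was added at 50 pmol/ml, with initial-rate uptake over 3 min at 37°C. Stopped with 20mM L-lysine in ice-cold PBS, then NaOH/SDS lysis and scintillation counting. Competitors: BCH, D/L-Met, 5mM histidine, glycine or glutamine, and titrations. Triplicates, normalized; Student's t-test.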

Assay [6] has as its system WT and GFP-transduced Hela cells. Put plainly: 3H-L-tryptophan uptake by IDO negative Hela cells. Particulars: for effect of excess unlabelled amino acid on 3H-tryptophan uptake: IDO negative Hela cells, high concentration (5mM glycine, histidine, glutamine). It counts as cell-based, human. In a few lines:
as §2

Assay [7] concerns IDO induced tryptophan transporter. It counts as cell-based, human. The following applies: for effect on tryptophan uptake in the presence of 2.5mM glutamine: IDO positive Hela cells, L-tryptophan at 2mM. Summed up: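 IFN-γ-treated or human IDO-lentivirus-transduced Hela cells are grown 48h to 90-100% confluence, washed, then preincubated 20-30 min in PBS or choline buffer (pH 7.4). Add 3H-L-tryptophan at 50pmol/ml with competing amino acid and take uptake at 37°C under initial-rate conditions over 3 min. Stop with 20mM L-lysine in ice-cold PBS, lyse in 1% NaOH/0.1% SDS, and count by liquid scintillation.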

[8] abbreviates: WT and GFP-transduced Hela cells.

As to `NC(=O)CC[C@H](N)C(=O)O` [glutamine], the “effect on uptake of 14C-histidine” value in assay [1] is “inhibited”. The “tryptophan uptake in the presence of glutamine” value in assay [2] (murine EG7-IDO positive cells, data not shown) is recorded as “resistant to inhibition”; in assay [3] (WT and GFP-transduced EG7 cells, data not shown) it was “inhibited”. In addition, the “sensitivity of tryptophan uptake to inhibition” value in assay [4] is reported as “highly sensitive to inhibition”. In addition, the tryptophan uptake maintained entry in assay [5] (5mM, IDO positive Hela cells) is listed as “over 50%”. The “fold increase in Ki for IDO positive cells compared with IDO negative controls” value in assay [5] (Hela cells) is 10 fold. Besides, the “effect of excess unlabelled amino acid on 3H-tryptophan uptake” value (shortened to “effect of excess unlabelled amino acid”) in assay [5] (IDO positive Hela cells) is on record as “a proportion of the tryptophan uptake was retained”; in assay [6], “completely inhibited”. In assay [6] (setting [8]), the “effect of glutamine alone on tryptophan uptake” value was “completely abolished”.

With `NCC(=O)O` [glycine], the “effect of excess unlabelled amino acid” value in assay [5] (IDO positive Hela cells) and in assay [6] was “no effect” throughout.

Regarding `CSCC[C@H](N)C(=O)O` [L-Met, L-methionine], in assay [2], the tryptophan uptake maintained entry is listed as “greater than 40%” and the “fold lower affinity of the additional transporter versus the first transporter” value was found to be 10 fold. Moreover, the inhibition at 50 µM in assay [3] (Mus musculus, EG7, read-out: inhibition of tryptophan uptake) is over 80%. Moreover, the “effect on 3H-tryptophan uptake” value in assay [6] (setting [8]) was “strongly inhibited”.

Consider `NC1(C(=O)O)CC2CCC1C2` (stereo not drawn) [BCH, 2-aminobicyclo-(2,2,1)-heptane-2-carboxylic acid], for which the “effect on transporter-mediated 3H-L-tryptophan uptake” value is given as “completely abolished” in assay [2] (high concentrations, IDO positive EG7 cells, sodium-free); “completely abolished” in assay [3] (high concentrations, EG7-WT and GFP cells, sodium-free). The Ki was about 300 µM in assay [5] (IDO transduced Hela cells); about 600 µM in assay [5] (IFN-γ treated Hela cells); 12 µM in assay [6] (read-out: Ki for 3H-tryptophan uptake, control Hela cells). Also, the “effect on 3H-tryptophan uptake” value in assay [6] (setting [8]) is “strongly inhibited”. Moreover, the “effect on tryptophan uptake in the presence of 2.5mM glutamine” value (shortened to “effect … of 2.5mM glutamine”) in assay [7] is reported as “no additional inhibition”.

For `N[C@@H](Cc1c[nH]c2ccccc12)C(=O)O` [tryptophan, L-tryptophan], in assay [1], the “effect on uptake of 14C-histidine” value is listed as “inhibited”. Besides, the “calculated Ki compared between cell types” value in assay [5] (Hela cells, IDO positive versus IDO negative) is reported as “almost identical”. Besides, the “effect of excess unlabelled amino acid” value in assay [5] (IDO positive Hela cells) and in assay [6] was “effectively competed” each time. In addition, the “effect … of 2.5mM glutamine” value in assay [7] is on record as “reduced to baseline”. Further, in assay [7] (read-out: Ki of the induced glutamine-resistant 3H-tryptophan transport, IDO positive tumor cells, 2.5mM glutamine), the Ki was 2.3 to 4.2 µM and 3 µM.

In the case of `N[C@@H](Cc1ccccc1)C(=O)O` [phenylalanine], the “effect … of 2.5mM glutamine” value in assay [7] is given as “inhibited”. Moreover, in assay [7] (IFN-γ-treated and IDO transduced Hela cells, 2.5mM glutamine), the “inhibition of tryptophan uptake in the presence of glutamine” value is on record as “over 50%”.

With `CCN1C(=O)C=CC1=O` [NEM, N-ethyl maleimide], the “effect on tryptophan uptake, inhibitor alone” value in assay [2] (data not shown) is given as “minimal effect”.

With `CNC(C)(C)C(=O)O` [MeAIB, methyl-aminoisobutyric acid], the “effect on tryptophan uptake, inhibitor alone” value in assay [2] (data not shown) was “minimal effect”.

Take `N[C@H](Cc1c[nH]c2ccccc12)C(=O)O` [D-tryptophan]: in assay [7], the “effect … of 2.5mM glutamine” value was “minimal inhibition”.

Regarding `N[C@@H](Cc1ccc(O)cc1)C(=O)O` [tyrosine], in assay [7], the “effect … of 2.5mM glutamine” value is recorded as “little additional effect”.

Regarding `CSCC[C@@H](N)C(=O)O` [D-Met, D-Methionine], in assay [2], the tryptophan uptake maintained result was “greater than 40%” and the “fold lower affinity of the additional transporter versus the first transporter” value is recorded as 10 fold. Moreover, in assay [2] (EG7 cells, single uptake system calculation), the “fold higher Ki in IDO positive cells than IDO negative cells” value is “approximately 10 fold”. Moreover, the Ki in assay [2] (read-out: Ki calculated based on a single tryptophan uptake system, IDO positive EG7 cells) was 100 to 300 µM. For the same compound, the “inhibition of tryptophan uptake” value in assay [3] (0.05mM, WT and GFP-expressing EG7 cells, absence of BCH) is given as “over 80%”. Also, in assay [6] (setting [8]), the “effect on 3H-tryptophan uptake” value is reported as “strongly inhibited”.

Take `N[C@@H](Cc1ccc(O)c(O)c1)C(=O)O` [L-Dopa, L-3,4-dihydroxyphenylalanine]: the “effect … of 2.5mM glutamine” value in assay [7] is on record as “inhibited”.

As to `N[C@@H](Cc1c[nH]cn1)C(=O)O` [histidine], the “effect on uptake of 14C-histidine” value in assay [1] is “inhibited”. In assay [5] (Hela cells), the “fold increase in Ki for IDO positive cells compared with IDO negative controls” value was determined as 10 fold. Also, the “effect of excess unlabelled amino acid” value is recorded as “a proportion of the tryptophan uptake was retained” in assay [5] (IDO positive Hela cells) and “completely inhibited” in assay [6].
